Measured values reported in ChEMBL document CHEMBL1140925, “Nuclear factor-kappaB mediated inhibition of cytokine production by imidazoline scaffolds” (J Med Chem, 2009).

Assays:
[1] = tested on: Blood; assay: Antiinflammatory activity in human whole blood assessed as inhibition of IL-1-beta-induced IL6 production after 18 hrs by ELISA; format: functional, tissue-based
How it was run: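 Human blood from donors with white count in the normal range, diluted 1:10 in RPMI-1640 with 10% FBS, penicillin and streptomycin. Aliquots were preincubated with vehicle (0.1% DMSO final) or compound at 10, 3, 1, 0.3 or 0.1 µM final for 2 h at 37 °C, 5% CO2. IL-1β (200 U/mL) was then added for 18 h, and plasma was collected and frozen. Cytokine was measured by ELISA.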

[2] = tested on: HeLa; assay: Cell cycle arrest in TNF-alpha-stimulated human HeLa cells transfected with NFkappaB-Luc assessed as accumulation at G2/G1 phase at 10 uM after 8 hrs by propidium iodide-based flow cytometry; format: functional
How it was run: (§1)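 HeLa NF-κB-luc cells (stable, hygromycin-selected) were treated with vehicle (1% DMSO) or compound at 40–0.2 µM final for 8 h at 37 °C, 5% CO2. Adherent cells were trypsinized, resuspended in PBS/50% FBS, fixed overnight in 70% ice-cold ethanol and washed with cold PBS/10% FBS, then analysed for cell cycle by flow cytometry.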

[3] = tested on: HeLa; assay: Cell cycle arrest in TNF-alpha-stimulated human HeLa cells transfected with NFkappaB-Luc assessed as accumulation at S phase at 0.1 uM after 8 hrs by propidium iodide-based flow cytometry; format: functional
[4] = Cytotoxicity against human whole blood IL-1-beta-stimulated lymphocytes assessed as survival cell count in millions at 10 uM by trypan blue staining based hemocytometer
[5] = tested on: HeLa; assay: Cell cycle arrest in TNF-alpha-stimulated human HeLa cells transfected with NFkappaB-Luc assessed as accumulation at S phase at 0.05 uM after 8 hrs by propidium iodide-based flow cytometry; format: functional
[6] = tested on: HeLa; assay: Cell cycle arrest in TNF-alpha-stimulated human HeLa cells transfected with NFkappaB-Luc assessed as accumulation at diploid stage at 20 uM after 8 hrs by propidium iodide-based flow cytometry; format: functional; how it was run: as §1
[7] = Cytotoxicity against human whole blood lymphocytes assessed as survival cell count in millions at 10 uM by trypan blue staining based hemocytometer
[8] = tested on: HeLa; assay: Cell cycle arrest in TNF-alpha-stimulated human HeLa cells transfected with NFkappaB-Luc assessed as accumulation at S phase at 5 uM after 8 hrs by propidium iodide-based flow cytometry; format: functional; how it was run: as §1
[9] = tested on: HeLa; assay: Cell cycle arrest in TNF-alpha-stimulated human HeLa cells transfected with NFkappaB-Luc assessed as accumulation at S phase at 1 uM after 8 hrs by propidium iodide-based flow cytometry; format: functional
[10] = tested on: HeLa; assay: Cell cycle arrest in human HeLa cells transfected with NFkappaB-Luc assessed as accumulation at diploid G1 phase at 20 uM after 8 hrs by propidium iodide-based flow cytometry; format: functional; how it was run: as §1
[11] = tested on: HeLa; assay: Cell cycle arrest in TNF-alpha-stimulated human HeLa cells transfected with NFkappaB-Luc assessed as accumulation at diploid G1 phase at 20 uM after 8 hrs by propidium iodide-based flow cytometry; format: functional; how it was run: as §1
[12] = tested on: HeLa; assay: Cell cycle arrest in TNF-alpha-stimulated human HeLa cells transfected with NFkappaB-Luc assessed as accumulation at S phase at 0.5 uM after 8 hrs by propidium iodide-based flow cytometry; format: functional; how it was run: as §1
[13] = tested on: HeLa; assay: Effect on cell cycle arrest in TNF-alpha-stimulated human HeLa cells assessed as cell aggregate level at 1 uM after 8 hrs by propidium iodide-based flow cytometry; format: functional
[14] = tested on: HeLa; assay: Cell cycle arrest in human HeLa cells transfected with NFkappaB-Luc assessed as accumulation at diploid stage at 20 uM after 8 hrs by propidium iodide-based flow cytometry; format: functional; how it was run: as §1
[15] = tested on: HeLa; assay: Cell cycle arrest in TNF-alpha-stimulated human HeLa cells transfected with NFkappaB-Luc assessed as accumulation at G2/G1 phase at 5 uM after 8 hrs by propidium iodide-based flow cytometry; format: functional; how it was run: as §1
[16] = tested on: HeLa; assay: Cell cycle arrest in TNF-alpha-stimulated human HeLa cells transfected with NFkappaB-Luc assessed as accumulation at G2/G1 phase after 8 hrs by propidium iodide-based flow cytometry
[17] = tested on: HeLa; assay: Cell cycle arrest in TNF-alpha-stimulated human HeLa cells transfected with NFkappaB-Luc assessed as accumulation at diploid stage at 0.05 uM after 8 hrs by propidium iodide-based flow cytometry; format: functional
[18] = tested on: HeLa; assay: Cell cycle arrest in human HeLa cells transfected with NFkappaB-Luc assessed as accumulation at G2/G1 phase at 20 uM after 8 hrs by propidium iodide-based flow cytometry; format: functional; how it was run: as §1
[19] = tested on: HeLa; assay: Effect on cell cycle arrest in human HeLa cells assessed as cell debris level at 20 uM after 8 hrs by propidium iodide-based flow cytometry; format: functional
How it was run: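 Cells were exposed to vehicle (1% DMSO) or compound for 8 h at 37 °C, 5% CO₂. They were then trypsinized, resuspended in PBS with 50% FBS, fixed overnight in ice-cold 70% ethanol, and washed twice with ice-cold PBS containing 10% FBS before flow cytometric cell-cycle analysis.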

[20] = tested on: HeLa; assay: Effect on cell cycle arrest in TNF-alpha-stimulated human HeLa cells assessed as cell debris level at 0.05 uM after 8 hrs by propidium iodide-based flow cytometry; format: functional
[21] = tested on: HeLa; assay: Cell cycle arrest in TNF-alpha-stimulated human HeLa cells transfected with NFkappaB-Luc assessed as accumulation at diploid G2 phase at 0.1 uM after 8 hrs by propidium iodide-based flow cytometry; format: functional
[22] = tested on: HeLa; assay: Effect on cell cycle arrest in TNF-alpha-stimulated human HeLa cells assessed as cell aggregate level at 10 uM after 8 hrs by propidium iodide-based flow cytometry; format: functional
[23] = tested on: HeLa; assay: Cell cycle arrest in TNF-alpha-stimulated human HeLa cells transfected with NFkappaB-Luc assessed as accumulation at G2/G1 phase at 1 uM after 8 hrs by propidium iodide-based flow cytometry; format: functional
[24] = Cytotoxicity against human whole blood lymphocytes assessed as survival cell count in millions at 20 uM by trypan blue staining based hemocytometer
[25] = tested on: HeLa; assay: Effect on cell cycle arrest in TNF-alpha-stimulated human HeLa cells assessed as cell aggregate level at 0.5 uM after 8 hrs by propidium iodide-based flow cytometry; format: functional
[26] = tested on: HeLa; assay: Cell cycle arrest in TNF-alpha-stimulated human HeLa cells transfected with NFkappaB-Luc assessed as accumulation at G2/G1 phase at 0.1 uM after 8 hrs by propidium iodide-based flow cytometry; format: functional
[27] = Cytotoxicity against human whole blood IL-1-beta-stimulated lymphocytes assessed as survival cell count in millions at 20 uM by trypan blue staining based hemocytometer
[28] = tested on: HeLa; assay: Effect on cell cycle arrest in TNF-alpha-stimulated human HeLa cells assessed as cell debris level at 10 uM after 8 hrs by propidium iodide-based flow cytometry; format: functional
[29] = tested on: HeLa; assay: Effect on cell cycle arrest in TNF-alpha-stimulated human HeLa cells assessed as cell aggregate level at 0.05 uM after 8 hrs by propidium iodide-based flow cytometry; format: functional
[30] = tested on: HeLa; assay: Cell cycle arrest in TNF-alpha-stimulated human HeLa cells transfected with NFkappaB-Luc assessed as accumulation at diploid G2 phase at 0.5 uM after 8 hrs by propidium iodide-based flow cytometry; format: functional; how it was run: as §1
[31] = Cytotoxicity against human whole blood IL-1-beta-stimulated lymphocytes assessed as survival cell count in millions at 3 uM by trypan blue staining based hemocytometer
[32] = tested on: HeLa; assay: Cell cycle arrest in TNF-alpha-stimulated human HeLa cells transfected with NFkappaB-Luc assessed as accumulation at S phase at 20 uM after 8 hrs by propidium iodide-based flow cytometry; format: functional; how it was run: as §1

EC50 [1]: 1830 nM
Structure (SMILES): CCOC(=O)[C@]1(c2ccccc2)N=C(c2ccccc2)N(Cc2ccccc2)[C@@H]1c1ccccc1 (racemic)
Ratio [2]: 1.91
Activity [3]: 21.47%
Activity [4]: 1.48 mL⁻¹
Activity [5]: 22.8%
Activity [6]: 100%
Activity [7]: 1.6 mL⁻¹
Activity [8]: 19.8%
Activity [9]: 22.9%
Activity [10]: 65.19%
Activity [11]: 65.96%
Activity [12]: 22.52%
Activity [13]: 0%
Activity [14]: 100%
Ratio [15]: 1.91
Ratio [16]: 1.91
Activity [17]: 100%
Ratio [18]: 1.9
Activity [19]: 9.42%
Activity [20]: 2.47%
Activity [21]: 14.03%
Activity [22]: 0%
Ratio [23]: 1.91
Cell count [24]: 0.2617
Activity [25]: 0%
Ratio [26]: 1.92
Activity [27]: 1.46 mL⁻¹
Activity [28]: 15.28%
Activity [29]: 0%
Activity [30]: 13.4%
Activity [31]: 1.28 mL⁻¹
Activity [32]: 19.29%
